# A selection: hits, their analogues and other compounds. The true share with any hit is near 3.1%.
# rRNA inh HTS: inhibitors of bacterial rRNA selective over humanized ribosomes. GFP signal change (wild-type ribosome), % (no concentration beside the values). E. coli WT GFP vs humanized-ribosome RFP mutants, fluorescence, 24 h; active compounds read low; DMSO median 0, no signal -100. 350,000 compounds, 1.6% hits;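 active means significant combined selectivity score with lowered wild-type GFP, culture density cut under 30%, mutant RFP and density less affected; inactive means any of these conditions unmet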
# miR-122 sensor: miR-122 inhibition in Huh7 cells | Huh7 miR-122 Renilla luciferase sensor, 48 h; neutral wells = 0, positive control = 100 | activation (reporter increase), % at 12.5 µM | 340,000 compounds, 0.3% hits;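 active means mean replicate activation score at least 90 and every replicate individually at or above 90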;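 further: higher luciferase means less miR-122 activity so hits act as miR-122 inhibitors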
# DENV2 CPE rescue: inhibitors of DENV2 cytopathic effect. 350,000 compounds, 1.7% hits. DENV2-infected cells, cytopathic effect rescue, plate reader. CPE inhibition, % at 9.99 µM. AID 651640; in the data active means CPE inhibition above about 20%, passing the limit was not always enough; tested in BHK-21 cells;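 further: 0% = median of neutral control wells and 100% = median of positive control wells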
# Cneo AK release: Cryptococcus neoformans lysis via adenylate kinase release; C. neoformans lysis, adenylate kinase release luminescence, 4 h; normalised: neutral wells 0, clomiphene wells 100; lysis activity, % at 15 µM; 360,000 compounds, 0.2% hits; AID 651654;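 active means mean lysis activity across replicates of at least 80%, whatever share of replicates individually reach that level; inactive means mean lysis activity below 80%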
#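 Material – Cryptococcus neoformans yeast cells · Quantity – 5 × 10^6 yeast cells/mL · Buffer or medium – YPD medium · Compound – single dose · Timing – 4 h static compound exposure, 37 °C, read 1 h post-reagent · Signal – adenylate kinase release luminescence · Read-out basis – lysis from increased AK signal · Benchmarks – Clomiphene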
# E-selectin induc: E-selectin induction on HUVECs | HUVEC E-selectin immunofluorescence imaging; normalized: neutral wells 0, TNF-alpha wells 100 | activation, % at 7.58 µM | 260,000 compounds, 0.37% hits | AID 686992;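 active means mean E-selectin-positive cell signal at least 10% of the positive control, reached in at least 60% of replicates, without over 20% cell loss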
# Target sequence (P16581 whole entry, looked up): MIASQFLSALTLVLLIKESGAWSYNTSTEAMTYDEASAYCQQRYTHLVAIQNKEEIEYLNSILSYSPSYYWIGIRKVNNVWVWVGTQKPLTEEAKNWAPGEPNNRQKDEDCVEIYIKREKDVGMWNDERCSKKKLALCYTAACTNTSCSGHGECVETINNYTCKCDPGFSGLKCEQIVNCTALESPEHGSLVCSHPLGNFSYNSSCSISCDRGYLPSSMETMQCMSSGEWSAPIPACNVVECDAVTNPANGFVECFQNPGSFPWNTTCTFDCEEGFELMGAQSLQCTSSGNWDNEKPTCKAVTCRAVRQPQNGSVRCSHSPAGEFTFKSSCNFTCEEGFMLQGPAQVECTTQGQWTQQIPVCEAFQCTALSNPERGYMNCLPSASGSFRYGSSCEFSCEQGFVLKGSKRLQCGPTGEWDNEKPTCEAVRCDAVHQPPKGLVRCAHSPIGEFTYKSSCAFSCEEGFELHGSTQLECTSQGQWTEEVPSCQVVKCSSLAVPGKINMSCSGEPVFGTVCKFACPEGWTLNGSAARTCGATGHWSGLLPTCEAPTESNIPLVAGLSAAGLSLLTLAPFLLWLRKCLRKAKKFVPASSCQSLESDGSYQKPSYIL
#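 Test system: HUVEC | Signal: Immunofluorescence imaging | Read-out: Percent E-selectin-positive cells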
# * = called active by the depositor; ? = inconclusive; / = not tested or not shown; ! = a repeat was not active; [ ] = remark or other dose.
SMILES,rRNA inh HTS,miR-122 sensor,DENV2 CPE rescue,Cneo AK release,E-selectin induc
O=c1[nH]c(C2CCN(S(=O)(=O)c3ccc4c(c3)OCCO4)CC2)nc2c1nnn2Cc1ccccc1F,-28*,/,2,-1,/
Cc1ccccc1NC(=O)Cn1nnc(C(=O)NCc2ccco2)c1N,20,36,2,/,-6
COc1ccccc1NS(=O)(=O)c1ccc(C)c(C(=O)Nc2ccc(S(=O)(=O)Nc3onc(C)c3C)cc2)c1,4,3,-4,-1,/
COc1ccccc1N(C1=NCCCS1)S(=O)(=O)c1ccc(C(C)(C)C)cc1,-16*,1,7,/,5
C[C@H](O)C#Cc1cnc2c(c1)C(=O)N([C@@H](C)CO)C[C@@H](C)[C@H](CN(C)C(=O)c1ccc(F)cc1)O2,0,/,-5,-12,0
COc1ccc(-c2csc(NC(=S)NC(=O)/C=C/c3ccco3)n2)cc1Br,-41*,-5,-4,0,0
Cc1ccc(-c2cnc3c(c2)C(=O)N([C@H](C)CO)C[C@@H](C)[C@H](CN(C)C(=O)c2ccc(F)cc2)O3)cc1,-7,-2[16.7 µM],?,8,0
CCCc1cn([C@H]2C[C@@H]3O[C@H](CO)CC[C@@H]3O[C@@H]2CCc2ccc(-c3ccccc3C#N)cc2)nn1,/,/,28*,/,/
CC(=O)Nc1ccc2nc(NC(=O)C(Cl)(Cl)Cl)sc2c1,-37*,/,0,/,/
COC(=O)[C@H](CC(C)C)NC(=O)CC[C@H]1O[C@@H](n2cc(C)c(=O)[nH]c2=O)C[C@@H]1O,9,1,70*,1,0
Cc1ccccc1CSc1[nH]c(=O)ncc1C,-12,/,-3,1,/
CCc1cccc(NC(=O)CCc2c(C)nn(-c3ccc(N4CCCCC4)nn3)c2C)c1,-32*,1,?,-1,0
CNC(=O)C[C@@H]1CC[C@H]2[C@@H](COC[C@H](O)CN2C(=O)Nc2cccc(OC)c2)O1,8,6[16.7 µM],58*,-3,0
C[C@H](CO)N1C[C@H](C)[C@H](CN(C)Cc2ccc3c(c2)OCO3)Oc2c(NC(=O)Nc3ccc4c(c3)OCO4)cccc2C1=O,-1,32[16.7 µM],-6,0,0
CCCNC(=O)N(C)C[C@@H]1Oc2ncc(C3=CCCC3)cc2C(=O)N([C@@H](C)CO)C[C@H]1C,2,2[16.7 µM],-2,1,2
CC(C)(C)c1cc(NCCCn2ccnc2)n2ncc(-c3ccccc3)c2n1,-49*,-4,-16,-15,1
Cc1nc(C(F)(F)F)ccc1C(=O)N1CCCCCC1(C)C(=O)NCC(C)C (stereo not drawn),14,-3,7,0,0
COc1cc(C(F)(F)F)c(C(=O)N(C)Cc2ccc(Cl)c(Cl)c2)cn1,-22*,2,-11,0,0
COc1ccc(S(=O)(=O)N(C)C[C@@H]2Oc3ccc(NC(=O)C4CCCCC4)cc3CC(=O)N([C@H](C)CO)C[C@@H]2C)cc1,2,-6[16.7 µM],6,-1,0
N#Cc1cccnc1N1CCC(C(N)=O)CC1,16,/,4,/,70*
Cc1ccc(S(=O)(=O)Nc2ccc3c(c2)CC(=O)N([C@H](C)CO)C[C@@H](C)[C@H](CN(C)Cc2ccc(Oc4ccccc4)cc2)O3)cc1,1,-12[16.7 µM],59*,53,0
COc1ccc(-n2nnnc2C2(C)CCC(=O)N2Cc2ccccc2)cc1 (stereo not drawn),/,/,63*,/,0
CCOC(=O)c1c(C)nc(C)c(C(=O)OCC)c1-c1ccccc1,-41*,-4,2,/,/
CO[C@H]1CN(C)C(=O)c2ccc(NS(=O)(=O)c3cccc(F)c3)cc2OC[C@@H](C)N(Cc2cc(F)ccc2F)C[C@H]1C,-4,/,49*,-1,0
CCOC(=O)c1c(CSC(=N)N)n(C)c2cc(Br)c(OC(C)=O)cc12,-27*,/,3,/,/
SMILES,rRNA inh HTS,miR-122 sensor,DENV2 CPE rescue,Cneo AK release,E-selectin induc
O=C(C[C@@H]1CC[C@@H](NS(=O)(=O)c2ccccc2)[C@@H](CO)O1)N1CCN(c2ccccc2)CC1,-6,/,-6,/,0
O=C(O)c1ccccc1-c1ccccc1C(=O)Nc1ccccc1,/,-8,/,1,/
O=C(Nc1ccc2c(c1)CCC2)c1ccccc1,/,5,45*,-20,/
Cc1ccc(-c2csc(NCCn3c(-c4ccncc4)nc4ccccc43)n2)cc1,-21*,-8,/,0,0
CCCNC(=O)N1[C@H](CO)[C@H]2c3ccccc3N(C(=O)NC(C)C)C[C@H]21,1,-24[16.7 µM],-1,1,0
Cc1noc(C)c1NC(=O)NCC[C@@H]1CC[C@H](NC(=O)c2ccccc2)[C@H](CO)O1,3,/,6,-3,0
CC(C)CC#Cc1ccc2c(c1)O[C@H](CN(C)C(=O)Nc1ccccc1F)[C@H](C)CN([C@H](C)CO)S2(=O)=O,-2,26[16.7 µM],32*,-1,0
COc1ccc(CCn2ccc(O)c(Cc3ccc(Cl)cc3)c2=O)cc1OC,-29*,/,-2,1,-3
CN(C[C@@H]1[C@@H](c2ccccc2)[C@H](CO)N1C(=O)C1CC1)C(=O)c1ccccn1,2,0[16.7 µM],54*,2,0
Cc1nc2nc(-c3ccc(F)cc3)cn2nc1C,6,/,16,/,0
O=C(c1ccccn1)N1CC2(C1)[C@H](c1ccccc1)[C@@H](CO)N2Cc1ccc(F)cc1,-4,/,39*,/,0
C[C@@H]1CN([C@@H](C)CO)C(=O)Cc2cc(NC(=O)C3CCCCC3)ccc2O[C@H]1CN(C)Cc1ccc(C(=O)Nc2ccccc2N)cc1,-5,38[16.7 µM],-9,1,0
